The values that follow come from PubChem BioAssay AID463073 (The Scripps Research Institute Molecular Screening Center, 2010).

Molecules are shown by their SMILES. Among all 2,000 compounds or so, about 10 (0.5%) were called active. For the sample, actives were picked, then their nearest neighbours and some compounds at random. Unmarked numbers belong to inactive results.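 The calls were made as follows: active = inhibition above 30%; inactive = the rest.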 Residues, ends and D or L forms follow the SMILES beside them. *: point of attachment. Boc = CC(C)(C)OC(=O)*

The test deals with Protein-arginine deiminase type-4 (Homo sapiens) (UniProt Q9UM07). Kind of test: blockers of protein arginine deiminase 4 – biochemical, fluorescence polarization, primary screen (AID 463073).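 Also: 0% = PAD4 with DMSO and 100% = wells lacking PAD4.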 To be noted: recombinant PAD4, RFA probe fluorescence polarization; at 5 µM; active compounds read high. A digest of the protocol: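 Material – recombinant PAD4 · Amount – PAD4 at 2 µM in dispensed buffer, before additions · Medium – Ca2+-containing HEPES pH 7.6, TCEP · Doses – one dose, 5 µM final · Schedule – 30 min 25 °C preincubation, 5 h 37 °C labeling · Measured by – FP, ex 525 nm, em 598 nm · Benchmarks – wells lacking PAD4 as full-inhibition control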
Protein-arginine deiminase type-4 (Homo sapiens), sequence (Q9UM07 whole entry, looked up): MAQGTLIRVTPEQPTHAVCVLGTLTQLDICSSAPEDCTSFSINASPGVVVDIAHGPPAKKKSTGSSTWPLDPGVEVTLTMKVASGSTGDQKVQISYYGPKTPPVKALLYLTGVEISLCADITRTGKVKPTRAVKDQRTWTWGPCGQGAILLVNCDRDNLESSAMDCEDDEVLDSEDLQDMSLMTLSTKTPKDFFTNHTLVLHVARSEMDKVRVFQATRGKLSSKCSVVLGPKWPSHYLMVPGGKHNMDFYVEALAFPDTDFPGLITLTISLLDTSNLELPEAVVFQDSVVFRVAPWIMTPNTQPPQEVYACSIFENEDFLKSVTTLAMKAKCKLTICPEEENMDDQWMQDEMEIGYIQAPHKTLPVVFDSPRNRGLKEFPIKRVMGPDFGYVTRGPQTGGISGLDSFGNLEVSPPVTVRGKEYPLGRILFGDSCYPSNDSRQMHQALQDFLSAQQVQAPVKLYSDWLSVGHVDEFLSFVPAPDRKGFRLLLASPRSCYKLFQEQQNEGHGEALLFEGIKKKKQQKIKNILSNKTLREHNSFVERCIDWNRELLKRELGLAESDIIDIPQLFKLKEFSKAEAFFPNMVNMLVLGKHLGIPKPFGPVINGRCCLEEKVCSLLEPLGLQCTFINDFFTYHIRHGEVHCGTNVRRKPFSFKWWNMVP
As for `COc1ccc2c(c1OC)C(=O)OC2C1c2c(cc3c(c2OC)OCO3)CCN1C` (stereo unspecified), the inhibition was 7.1%.

In the case of `COc1ccc(C(C)=O)c2c1OCCO2`, the inhibition is 6.78%.

As to `CCOC(=O)C1C(=O)OC(C)(C)C1C(C)C(=O)c1ccc(C)cc1` (stereo unspecified), the inhibition was -0.2%.

Take `CC[n+]1c(C)sc2cc(C)ccc21`: the inhibition was 0.78%.

Consider `CCOc1cc2c3c(c1)C(C)=CC(C)(C)N3C(=O)C2=O`, for which the inhibition was -0.07%.

Consider `CC(C)CC(NC(=O)C1CCCN1C(=O)OC(C)(C)C)C(=O)NCC(N)=O` (stereo not drawn) (Boc-Pro-Leu-Gly-NH2; configuration not given here), for which the inhibition is 0.39%.

For the molecule `CC(=O)OC1c2c(ccc3ccc(=O)oc23)OC(C)(C)C1OC(=O)CC(C)C` (stereo unspecified), the inhibition is 3.34%.

Regarding `COc1ccc(C(CC(=O)N2CCOCC2)C(C)C)cc1` (stereo unspecified), the inhibition is 4.61%.

For `CCc1cc2c(C)cc(=O)oc2cc1OC(=O)C1CCCN1C(=O)OC(C)(C)C` (stereo unspecified), the inhibition is 1.27%.

For `Clc1ccc2c(c1)[C@H]1OCC[C@H]1[C@@H](c1ccco1)N2`, the inhibition was 1.39%.

Turning to `Cc1ccc(CSCC(=O)N2CCCC2)cc1`, the inhibition is 0.78%.

For the molecule `CC(=O)[C@@]1(O)CC[C@H]2[C@@H]3CCC4=CC(=O)CC[C@]4(C)[C@H]3[C@@H](O)C[C@@]21C`, the inhibition is -0.33%.

On to `CCOC(=O)C(Cc1cc(C(C)=O)ccc1OC(C)C)C(=O)OCC`, for which the inhibition was 2.78%.

For the molecule `COc1cc2c(cc1OC)C(c1ccccc1)=NCC2`, the inhibition is 3.38%.

`COc1ccc(NC(=O)CC2C(=O)N(C)C(=S)N2Cc2ccncc2)cc1` (stereo unspecified): the inhibition is -3.53%.

Consider `Cc1cc(C)c(NC(=O)NC(=O)C(Cl)(Cl)Cl)c(C)c1`, for which the inhibition was -2.27%.

On to `CCOC(=O)C(NC(=O)CCC(=O)Nc1ccc(S(N)(=O)=O)cc1)C(O)c1ccccc1` (stereo unspecified), for which the inhibition is -0.41%.

Turning to `C=C(C)Cn1c(NCCOC)nc2c1c(=O)[nH]c(=O)n2C`, the inhibition is 1.67%.

As for `CCOC(=O)C1C(=O)CC(C)(O)C(C(=O)OCC)C1/C=C/c1ccccc1` (stereo unspecified), the inhibition was 0.16%.

On to `Cc1ccc(S(=O)(=O)NC(C(=O)Oc2ccc3c(C(F)(F)F)cc(=O)oc3c2)c2ccccc2)cc1` (stereo unspecified), for which the inhibition was 6.06%.

Turning to `Cc1ccccc1NC(=O)C1c2ccccc2Oc2ccccc21`, the inhibition is -0.73%.

In the case of `O=C(O)CCSCCC(=O)O`, the inhibition was -2.7%.

For the molecule `COc1ccc(N2C(=O)C3C(C2=O)C(C(=O)c2ccccc2)N2CCCC32)cc1` (stereo unspecified), the inhibition is 2.54%.

Consider `Cn1c(=O)c2c(nc(SCCN3CCCCC3)n2C)n(C)c1=O`, for which the inhibition was 4.29%.

For `O=C(CSCc1ccccc1)NCCCN1CCOCC1`, the inhibition was -0.81%.

With `C[C@]12CC[C@@H]3c4ccc(O)cc4[C@@H](O)C[C@H]3[C@@H]1CC[C@@H]2O`, the inhibition was 2.58%.

As to `CC(C)C(=O)Nc1c(O)c2ccccc2[nH]c1=O`, the inhibition was -3.74%.

With `OCC(O)CN1CCN(c2ccccc2)CC1` (stereo unspecified), the inhibition is -2.45%.

With `COc1cc(SC)ccc1C(=O)NC(C)C`, the inhibition is -4.36%.

With `CCOC(=O)c1cccc(C(=O)OCC)n1`, the inhibition was -2.55%.

In the case of `CC(=O)c1cc2c(cc1NC(=O)c1ccco1)OCCO2`, the inhibition is -1.18%.

Consider `COc1ccc(O)c(C(=O)/C=C/c2cc3ccccc3o2)c1`, for which the inhibition is 0.93%.

In the case of `CC(C)OC(=O)C1C(=O)CC(C)(O)C(C(=O)OC(C)C)C1c1cccc(O)c1` (stereo unspecified), the inhibition was 2.73%.

Take `CC(C)CC(NC(=O)c1cccc(Cl)c1)C(=O)O` (stereo unspecified): the inhibition is -0.07%.

In the case of `CC(OC(=O)c1cc(=O)[nH]c2ccccc12)C(=O)c1ccccc1` (stereo unspecified), the inhibition was -0.79%.

With `O=C(O)c1cnccn1`, the inhibition is 1.59%.

For the molecule `CC(=O)CCc1c(C)c2cccc(C)c2[nH]c1=O`, the inhibition was 2.48%.

In the case of `Cc1ccnc(NS(=O)(=O)c2ccc(N)cc2)n1`, the inhibition was 1.25%.

For the molecule `CC1(CC(=O)Nc2ccccc2)NC(=S)N(c2ccccc2)N1` (stereo unspecified), the inhibition was 0.19%.

Turning to `CCCCNC(=O)NS(=O)(=O)c1ccc(C)cc1`, the inhibition was 5.34%.

In the case of `CCOC(=O)c1cnc2ccccc2c1NCCO`, the inhibition is 1.39%.

Turning to `C#C[C@]1(O)CC[C@H]2[C@@H]3CCC4=C(CCC(=O)C4)[C@H]3CC[C@@]21C`, the inhibition was 0.19%.

For the molecule `C[C@H](NC(=O)Nc1ccccc1F)C(=O)O`, the inhibition was 3.34%.

Turning to `COc1ccc(C2NCCC3(O)CCCCC23)c(OC)c1OC` (stereo unspecified), the inhibition was -0.4%.

In the case of `CC1(C)Cc2nc3oc4c(NCc5ccccc5)ncnc4c3cc2CO1`, the inhibition was 1.79%.

With `COc1ccc2c(c1)C(=O)CC(c1ccccc1F)O2` (stereo unspecified), the inhibition was -3.92%.

As for `O=C1c2cccc3cccc(c23)C(=O)N1c1ccccn1`, the inhibition is -4.66%.

As to `O=C(NCc1ccc2c(c1)OCO2)c1ccc2c(c1)OCCO2`, the inhibition is 2.19%.

Take `COc1cc(NC(=S)NN2CCN(C)CC2)cc(OC)c1OC`: the inhibition is -5.47%.

With `COc1cc(=O)n(C)c2ccccc12`, the inhibition was 0.98%.

Turning to `Cc1ncc([N+](=O)[O-])n1CCO`, the inhibition was -2.21%.
